Source: ChEMBL document CHEMBL5357041, “Discovery of novel β-elemene hybrids with hydrogen sulfide-releasing moiety possessing cardiovascular protective activity for the treatment of atherosclerosis” (RSC Med Chem, 2024)
Converted amounts (≈) assume the structure as drawn. The source made the active and inactive calls. No cut-off for these calls is given here.

Assays:
[1] = tested on: Thoracic aorta; assay: Vasodilation activity against KCl-induced Sprague-Dawley rat thoracic aorta vessels contraction at 1 uM; type: functional
Procedure, shortened: (§1)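 Aortic rings of about 2 mm from anesthetized SD rats mounted in Krebs solution at 37 °C under oxygen, preload 9.8 mN, equilibrated about 1 h. Rings contracted with 25 mM K⁺, then compound added cumulatively. Relaxation (%) = (maximum KCl tension − tension after compound)/(maximum KCl tension − preload). ADT-OH served as control; mean ± SD, n = 4.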

[2] = tested on: Thoracic aorta; assay: Vasodilation activity against KCl-induced Sprague-Dawley rat thoracic aorta vessels contraction at 5 uM; type: functional; procedure, shortened: as §1
[3] = tested on: Thoracic aorta; assay: Vasodilation activity against KCl-induced Sprague-Dawley rat thoracic aorta vessels contraction at 10 uM; type: functional; procedure, shortened: as §1
[4] = tested on: Thoracic aorta; assay: Vasodilation activity against KCl-induced Sprague-Dawley rat thoracic aorta vessels contraction at 20 uM; type: functional; procedure, shortened: as §1
[5] = tested on: Thoracic aorta; assay: Vasodilation activity against KCl-induced Sprague-Dawley rat thoracic aorta vessels contraction at 40 uM; type: functional; procedure, shortened: as §1
[6] = tested on: RAW264.7; assay: Lipid lowering activity in ox-LDL stimulated mouse RAW264.7 cells at 50 uM by oil red O staining based microscopic analysis; type: functional, cell-based
Procedure, shortened: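 RAW 264.7 cells allowed to adhere 2 h, then exposed to ox-LDL (50 μg/mL) plus compound (50 μM) for 24 h. Cells fixed in 4% paraformaldehyde, stained with oil red O, rinsed in 60% isopropanol and counterstained with hematoxylin. Oil red O-positive area percentage quantified microscopically; ANOVA used.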

[7] = Cytotoxicity against mouse BMDM cells assessed as cell viability at 50 uM incubated for 24 hrs by MTT assay; type: toxicity, cell-based; conditions: BMDM cells (bone marrow-derived macrophages), read-out: Activity
Procedure, shortened: (§2)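 Primary bone marrow macrophages taken from 6-week-old male C57 mice and cultured 6–7 days before use. Compounds dosed for 24 h, then MTT added for 4 h and formazan dissolved in DMSO; absorbance read at 570 nm. Triplicate wells; medium-only and untreated-cell controls; mean ± SD, n = 4.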

[8] = Cytotoxicity against mouse BMDM cells assessed as cell viability at 100 uM incubated for 24 hrs by MTT assay; type: toxicity, cell-based; conditions: BMDM cells (bone marrow-derived macrophages), read-out: Activity; procedure, shortened: as §2
[9] = tested on: Thoracic aorta; assay: Vasodilation activity against KCl-induced Sprague-Dawley rat thoracic aorta vessels contraction in presence of glyburide; type: functional, tissue-based
[10] = tested on: HUVEC; assay: Inhibition of H2O2-induced oxidative damage in HUVECs preincubated for 24 hrs followed by H2O2 addition and measured after 2 hrs by MTT method; type: functional, cell-based; conditions: Homo sapiens, time 26.0 hrs
Procedure, shortened: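 HUVECs were seeded and grown 24 h at 37 °C, 5% CO₂, then given compound (0.5, 5 or 20 μM) for 24 h. Control and model wells received serum-free medium instead. Model and treated wells were then exposed to 1 mM H₂O₂ for 2 h, followed by MTT for 4 h, DMSO, and absorbance at 570 nm. Trolox was the positive control; mean ± SD, n = 5.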

[11] = tested on: HUVEC; assay: Cytotoxicity against HUVECs at 0.5 to 200 uM incubated for 24 hrs by MTT assay; type: toxicity, cell-based; conditions: human, dose 0.5-200 µM
Procedure, shortened: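 HUVECs bought from ATCC; compounds given for 24 h, then MTT (5 mg/mL, 20 μL/well) added for 4 h. Formazan dissolved in DMSO and absorbance read at 570 nm. Medium-only and untreated-cell wells served as controls.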

[12] = Induction of H2S release in phosphate buffer at 100 uM measured upto 150 mins under L-cysteine stimulated condition by microplate reader analysis; conditions: 2.5 h
Procedure, shortened: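 Compound (100 μM) incubated with 1 mM L-cysteine in phosphate buffer at 37 °C, sampled at 0–150 min. Each sample quenched with zinc acetate and trichloroacetic acid, then N,N-dimethyl-p-phenylenediamine and FeCl₃ in HCl added. Absorbance read at 670 nm after 10 min; H₂S quantified against a NaHS standard curve (5–150 μM).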

[13] = Water solubility of the compound after 20 mins by HPLC analysis; type: physicochemical
Procedure, shortened: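 Compound suspended in 1 mL water at room temperature, sonicated 20 min and passed through a 0.22 μm filter. Filtrate analyzed by HPLC (MeCN/water 95:5, 1.0 mL/min, UV 254 nm) and quantified against a standard curve of 0.5–500 μg/mL in MeOH.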

Activity [12] | solubility at 20 min [13] | SMILES | Activity [1] | Activity [2] | Activity [3] | Activity [4] | Activity [5] | Activity [6] | viability at 24 h, 50 µM [7] | viability at 24 h, 100 µM [8] | Activity [9] | inhibition [10] | Activity [11]
 |  | C=C[C@]1(C)CC[C@@H](C(=C)COC(=O)CCCCCC(=O)Oc2ccc(-c3nc(=O)ss3)cc2)C[C@H]1C(=C)C | -0.4% | 4.76% | 2.38% | 7.08% | 8.22% | Active | 323% | 391% |  |  | 
 |  | C=C[C@]1(C)CC[C@@H](C(=C)C)C[C@H]1C(=C)COC(=O)CCC(=O)OCCOc1ccc(-c2cc(=S)ss2)cc1 | 7.47% | -8.64% | 14.98% | 13.2% | 7.43% |  | 244% | 262% |  |  | 
 |  | C=C[C@]1(C)CC[C@@H](C(=C)COC(=O)CCCCC2CCSS2)C[C@H]1C(=C)C (some centres not stated) | -3.41% | -5.69% | 6.38% | 8.99% | 11.51% |  | 296% | 378% |  |  | 
 |  | C=C[C@]1(C)CC[C@@H](C(=C)COC(=O)CCC(=O)OCCOc2ccc(-c3nc(=O)ss3)cc2)C[C@H]1C(=C)C | -0.71% | 10.11% | 17.84% | 26.82% | 34.29% | Active | 266% | 254% |  |  | 
 |  | Oc1ccc(-c2cc(=S)ss2)cc1 | 3.08% | 5.39% | 42.24% | 61.69% | 75.01% |  |  |  | inactive | Active | Non-Toxic
 |  | C=C[C@]1(C)CC[C@@H](C(=C)COCCCCCCOc2ccc(C(N)=S)cc2)C[C@H]1C(=C)C | 6.68% | 4.72% | 0.07% | 10.31% | 12.18% |  | 279% | 17.1% |  |  | 
100 µM |  | C=C[C@]1(C)CC[C@@H](C(=C)COC(=O)c2ccccc2C(=O)OCCOc2ccc(-c3cc(=S)ss3)cc2)C[C@H]1C(=C)C | -2.99% | 10.01% | 17% | 17.46% | 28.25% | Active | 349% | 454% |  | Active | Non-Toxic
 |  | C=C[C@]1(C)CC[C@@H](C(=C)COC(=O)CCCCCCC(=O)Oc2ccc(-c3cc(=S)ss3)cc2)C[C@H]1C(=C)C | 12.81% | 5.04% | 0.55% | 7.96% | 14.68% |  | 189% | 202% |  |  | 
 |  | C=C[C@]1(C)CC[C@@H](C(=C)C)C[C@H]1C(=C)COC(=O)C(NC(=O)CCC(=O)OCCOc1ccc(-c2cc(=S)ss2)cc1)C(C)CC (some centres not stated) | 0.64% | 2.75% | 6.75% | 7.93% | 13% |  | 269% | 272% |  |  | 
 |  | C=C[C@]1(C)CC[C@@H](C(=C)C)C[C@H]1C(=C)COC(=O)CCCCC1CCSS1 (some centres not stated) | -19.8% | -2.4% | 20.75% | 24.52% | 17.27% |  | 157% | 336% |  |  | 
50 µM |  | NC(=S)c1ccc(O)cc1 |  |  |  |  |  |  |  |  |  |  | 
 |  | C=C[C@]1(C)CC[C@@H](C(=C)COC(=O)CCCCCC(=O)Oc2ccc(-c3cc(=S)ss3)cc2)C[C@H]1C(=C)C | -1.15% | 6.64% | 6.99% | 16.08% | 21.17% |  | 232% | 459% |  |  | 
100 µM | 40 µg/mL (≈ 62.6 µM) | C=C[C@]1(C)CC[C@@H](C(=C)COC(=O)c2c(F)cccc2C(=O)OCCOc2ccc(-c3cc(=S)ss3)cc2)C[C@H]1C(=C)C | 18.12% | 25.08% | 38.87% | 51.85% | 61.41% | Active | 193% | 347% | Active | Active | Non-Toxic
 |  | C=C[C@]1(C)CC[C@@H](C(=C)COCCCCCCCCOc2ccc(C(N)=S)cc2)C[C@H]1C(=C)C | -4.54% | 1.71% | 8.86% | 12.44% | 19.64% | Active | 74.5% | 27.1% |  |  | 
 |  | C=C[C@]1(C)CC[C@@H](C(=C)COCCCCOc2ccc(C(N)=S)cc2)C[C@H]1C(=C)C | 4.61% | 4.13% | 17.37% | 15.38% | 30.23% |  | 163% | 14.9% |  |  | 
100 µM |  | C=C[C@]1(C)CC[C@@H](C(=C)COC(=O)C(NC(=O)CCC(=O)OCCOc2ccc(-c3cc(=S)ss3)cc2)C(C)CC)C[C@H]1C(=C)C (some centres not stated) | 1.7% | 3.38% | -6.76% | 4.83% | 14.29% |  | 295% | 584% |  |  | 
100 µM |  | C=C[C@]1(C)CC[C@@H](C(=C)COC(=O)CCC(=O)OCCOc2ccc(-c3cc(=S)ss3)cc2)C[C@H]1C(=C)C | 1.27% | 6.87% | 11.63% | 12.67% | 12.14% |  | 264% | 349% |  |  | 
 |  | C=C[C@]1(C)CC[C@@H](C(=C)COC(=O)CCCCCC(=O)Oc2ccc(C(N)=S)cc2)C[C@H]1C(=C)C | 1.2% | 4.53% | 2.67% | 4.19% | 6.38% |  | 177% | 219% |  |  | 
 |  | C=C[C@]1(C)CC[C@@H](C(=C)COC(=O)/C=C\C(=O)OCCOc2ccc(-c3cc(=S)ss3)cc2)C[C@H]1C(=C)C | -4.07% | 1.54% | 7.28% | 12.57% | 10.78% |  | 99% | 89.7% |  |  | 
 |  | C=C[C@]1(C)CC[C@@H](C(=C)COC(=O)C(NC(=O)CCCCC2CCSS2)C(C)CC)C[C@H]1C(=C)C (some centres not stated) | -5.9% | -8.16% | 2.19% | 1.21% | 14.47% |  | 208% | 268% |  |  | 
 |  | C=C[C@]1(C)CC[C@@H](C(=C)C)C[C@H]1C(=C)COC(=O)C(NC(=O)CCCCC1CCSS1)C(C)CC (some centres not stated) | 1.1% | 2.78% | -3.6% | 5.16% | 14.67% |  | 672% | 882% |  |  | 
 |  | C=C[C@]1(C)CC[C@@H](C(=C)CO)C[C@H]1C(=C)C | 0.09% | 4.63% | 5.63% | 27.81% | 53.06% |  | 275% | 281% |  | Active | Non-Toxic
20 µM |  | O=C(O)CCCCC1CCSS1 (stereo not drawn) [LIPOIC ACID, ALPHA] |  |  |  |  |  |  |  |  |  |  | 
